17 molecules from ChEMBL document CHEMBL1255187, “Structure-based design and synthesis of potent, ethylenediamine-based, mammalian farnesyltransferase inhibitors as anticancer agents” (J Med Chem, 2010) can be followed below.

One may read the IC50 as the midpoint of a concentration-inhibition curve.

Test [1] addresses Geranylgeranyl transferase type 1 (Mus musculus, UniProt Q61239+Q8BUY9). In words: Inhibition of Rap1A geranylgeranylation expressed in mouse NIH3T3 cells. The test is classed as functional, cell-based. In short, it runs like this: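 Oncogenic H-Ras-transformed NIH3T3 cells were treated with a range of inhibitor concentrations. […] Detection used peroxidase-conjugated secondary antibodies and enhanced chemiluminescence. IC50 is the mean of three independent assays ± SD unless stated otherwise.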

The species entered for test [2] is Homo sapiens. The experiment in a line: Selectivity ratio of IC50 for human geranylgeranyltransferase-1 to IC50 for human farnesyltransferase.
For test [3], the target named is Geranylgeranyl transferase type I (Homo sapiens, UniProt P49354+P53609). In words: Inhibition of human geranylgeranyltransferase-1 assessed as incorporation of [3H]GGPP into H-Ras-CVLL. It is filed as protein-complex assay. In short, it runs like this: (§1)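 In vitro radiometric assay measuring transfer of [3H]FPP (FTase) or [3H]GGPP (GGTase-I) onto recombinant H-Ras-CVLS or H-Ras-CVLL, respectively.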

Test [4] has as its target Protein farnesyltransferase (Mus musculus, UniProt Q61239+Q8K2I1). In words: Inhibition of H-Ras farnesylation expressed in mouse NIH3T3 cells. The test is classed as functional, cell-based. In short, it runs like this:
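Oncogenic H-Ras-transformed NIH3T3 cells were treated with a range of inhibitor concentrations. Detection used peroxidase-conjugated secondary antibodies and enhanced chemiluminescence. IC50 is the mean of three independent assays ± SD unless stated otherwise.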

The target in test [5] is Protein farnesyltransferase (Homo sapiens, UniProt P49354+P49356). In words: Inhibition of human farnesyltransferase assessed as incorporation of [3H]FPP into H-Ras-CVLS. It is filed as protein-complex assay. In outline:
as §1

As for `Cn1cncc1CN(CCN(CC1CCCCC1)S(=O)(=O)c1ccccn1)c1ccc(C#N)cc1`, the concentration for half-maximal inhibition (IC50) in test [1] was found to be 6.2 µM; in test [3], 0.61 µM; in test [4] it was 0.268 µM; in test [5], 0.4 µM. Moreover, the Selectivity ratio in test [2] came out at 1.5.
The matching figures for `Cn1cncc1CN(CCN(CC1CCCCC1)S(=O)(=O)c1ccccn1)c1ccc(C#N)cn1`: 19 µM, 0.69 µM, 0.288 µM, 0.35 µM and 2.
The matching figures for `Cn1cnc(S(=O)(=O)N(CCN(Cc2cncn2C)c2ccc(C#N)cc2)CC2CCN(c3ncccn3)CC2)c1`: greater than 10 µM, greater than 10 µM, greater than 10 µM, 0.51 µM and greater than 20.
For `Cc1ccccc1CN(CCN(Cc1cncn1C)c1ccc(C#N)cc1)S(=O)(=O)c1cn(C)cn1`, the IC50 is greater than 10 µM in test [1], 0.78 µM in test [3], 1 µM in test [4] and 0.051 µM in test [5]. Further, the Selectivity ratio in test [2] is 15.
On the same counts, the results for `Cn1cnc(S(=O)(=O)N(CCN(Cc2cncn2C)c2ccc(C#N)cc2)Cc2ccc(-c3ccccc3)cc2)c1` are greater than 10 µM, 7.3 µM, 5 µM, 1.7 µM and 4.3.
The matching figures for `Cn1cnc(S(=O)(=O)N(CCN(Cc2cncn2C)c2ccc(C#N)cc2)CC2CCCCC2)c1`: greater than 10 µM, 0.53 µM, 0.1 µM, 0.06 µM and 8.8.
The matching figures for `Cc1nc(C)c(CN(CCN(Cc2cncn2C)c2ccc(C#N)cc2)S(=O)(=O)c2cn(C)cn2)s1`: greater than 10 µM, greater than 10 µM, greater than 10 µM, 6.2 µM and greater than 1.6.
In the case of `C=CCN(CCN(Cc1cncn1C)c1ccc(C#N)cc1)S(=O)(=O)c1cn(C)cn1`, the IC50 was greater than 10 µM in test [1], greater than 10 µM in test [3], greater than 10 µM in test [4] and 0.054 µM in test [5]. Moreover, the Selectivity ratio in test [2] is greater than 14.
For `Cc1noc(C)c1CN(CCN(Cc1cncn1C)c1ccc(C#N)cc1)S(=O)(=O)c1cn(C)cn1`, the IC50 is greater than 10 µM in test [1], 1.36 µM in test [3], greater than 10 µM in test [4] and 0.51 µM in test [5]. Besides, in test [2], the Selectivity ratio was determined as 2.7.
Turning to `Cn1cnc(S(=O)(=O)N(CCN(Cc2cncn2C)c2ccc(C#N)cc2)Cc2ccco2)c1`, the IC50 in test [1] is greater than 10 µM; in test [3], 13.4 µM; in test [4], 0.8 µM; in test [5], 0.87 µM. Also, the Selectivity ratio in test [2] stood at 15.
The matching figures for `Cn1cnc(S(=O)(=O)N(CCN(Cc2cncn2C)c2ccc(C#N)cc2)Cc2cccc(-c3ccccc3)c2)c1`: greater than 10 µM, 0.55 µM, 3 µM, 0.23 µM and 2.4.
The matching figures for `Cn1cncc1CN(CCN(Cc1ccccc1)S(=O)(=O)c1ccccc1)c1ccc(C#N)cc1`: greater than 10 µM, 0.31 µM, 0.3 µM, 0.041 µM and 7.6.
On the same counts, the results for `Cn1cnc(S(=O)(=O)N(CCN(Cc2cncn2C)c2ccc(C#N)cc2)Cc2cccs2)c1` are greater than 10 µM, 5.9 µM, 0.4 µM, 2.3 µM and 2.6.
`Cn1cnc(S(=O)(=O)N(CCN(Cc2cncn2C)c2ccc(C#N)cc2)CC(=O)NC(C)(C)C)c1`: the half-inhibitory concentration (IC50) in test [1] was greater than 10 µM; in test [3], greater than 10 µM; in test [4], greater than 10 µM; in test [5] it was 1.4 µM. Also, the Selectivity ratio in test [2] is greater than 7.1.
Turning to `Cn1cnc(S(=O)(=O)N(CCN(Cc2cncn2C)c2ccc(C#N)cc2)Cc2ccoc2)c1`, the IC50 was greater than 10 µM in test [1], 6.1 µM in test [3], 0.65 µM in test [4] and 0.32 µM in test [5]. In addition, in test [2], the Selectivity ratio came to 19.
Regarding `C=C(Br)CN(CCN(Cc1cncn1C)c1ccc(C#N)cc1)S(=O)(=O)c1cn(C)cn1`, the concentration for half-maximal inhibition (IC50) in test [1] is greater than 10 µM; in test [3] it was 5.5 µM; in test [4] it was 5.7 µM; in test [5] it was 0.18 µM. For the same molecule, the Selectivity ratio in test [2] came to 31.
The matching figures for `Cn1cnc(S(=O)(=O)N(CCN(Cc2cncn2C)c2ccc(C#N)cc2)CCn2cccc2)c1`: greater than 10 µM, 0.51 µM, 4.3 µM, 0.03 µM and 17.
